Test results as given in ChEMBL document CHEMBL4311931, “Controlling cellular distribution of drugs with permeability modifying moieties” (Medchemcomm, 2019).

What was measured:
[1] = molecular target: Bromodomain-containing protein 3 (Homo sapiens, UniProt Q15059); test: Inhibition of BRD3 (unknown origin) by TR-FRET assay
[2] = molecular target: T1, Bromodomain-containing protein 4 (Homo sapiens, UniProt O60885); test: Inhibition of BRD4 (unknown origin) by TR-FRET assay
[3] = molecular target: Bromodomain-containing protein 2 (Homo sapiens, UniProt P25440); test: Inhibition of BRD2 (unknown origin) by TR-FRET assay
Bromodomain-containing protein 2, sequence (P25440 whole entry): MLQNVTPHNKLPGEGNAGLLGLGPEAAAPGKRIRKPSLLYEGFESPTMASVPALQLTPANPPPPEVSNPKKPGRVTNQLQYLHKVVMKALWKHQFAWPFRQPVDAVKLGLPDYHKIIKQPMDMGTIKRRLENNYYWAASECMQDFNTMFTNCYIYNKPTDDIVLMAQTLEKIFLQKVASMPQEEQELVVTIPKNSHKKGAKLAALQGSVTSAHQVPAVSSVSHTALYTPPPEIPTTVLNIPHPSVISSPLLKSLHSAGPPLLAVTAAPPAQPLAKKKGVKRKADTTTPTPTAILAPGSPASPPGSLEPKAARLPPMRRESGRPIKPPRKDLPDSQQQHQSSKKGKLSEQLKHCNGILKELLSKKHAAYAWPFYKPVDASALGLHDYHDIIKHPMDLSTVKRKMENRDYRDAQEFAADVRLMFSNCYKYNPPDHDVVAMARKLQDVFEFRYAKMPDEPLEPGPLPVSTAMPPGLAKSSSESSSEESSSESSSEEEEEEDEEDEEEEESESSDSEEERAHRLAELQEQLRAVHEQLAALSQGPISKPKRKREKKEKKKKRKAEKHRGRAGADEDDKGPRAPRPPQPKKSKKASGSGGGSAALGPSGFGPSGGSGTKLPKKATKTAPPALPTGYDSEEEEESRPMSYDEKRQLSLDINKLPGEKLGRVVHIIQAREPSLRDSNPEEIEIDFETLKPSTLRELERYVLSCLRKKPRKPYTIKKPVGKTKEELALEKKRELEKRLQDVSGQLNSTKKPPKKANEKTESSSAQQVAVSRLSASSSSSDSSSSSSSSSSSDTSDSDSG

[4] = molecular target: T1, Bromodomain-containing protein 4; test: Inhibition of BRD4 in human MX1 cells assessed as decrease in cell proliferation after 3 days by Celltiter-Glo assay relative to parent compound; type: cell-based
How it was run: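 MX-1 breast cancer cells were treated for a 3-day proliferation assay and read out by CellTiter-Glo. Each EC50 is the geometric mean of at least two duplicate runs. The fold change is the ratio of the result to that of (+)-JQ1.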

[5] = molecular target: T1, Bromodomain-containing protein 4; test: Inhibition of BRD4 in human […] cells transfected with HPV-E2 assessed as transrepression of HPV-long control region by luciferase reporter assay; type: cell-based
[6] = molecular target: T1, Bromodomain-containing protein 4; test: Inhibition of BRD4 in luciferase expressing human […] cells transfected with HPV-E2 assessed as transrepression of HPV-long control region by luciferase reporter assay relative to parent compound
How it was run: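 In-cell target engagement was read in an engineered H1299-derived luciferase reporter system. Each EC50 is the geometric mean of at least two duplicate runs. The fold change is the ratio to (+)-JQ1.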

[7] = Ratio of drug concentration in unbound HEK293 cell to media; type: ADME; settings: human
How it was run: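 In HEK293 cells, Kpuu combines compound binding (fu,HEK) with intracellular accumulation (Kp, cell-to-media concentration ratio). Values are the geometric mean of at least two duplicate runs.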

[8] = Permeability of compound in 5% DMSO after 7 hrs by PAMPA; type: ADME; settings: read-out: permeability
Histamine H3 receptor [9] = molecular target: T2, Histamine H3 receptor (Homo sapiens, UniProt Q9Y5N1); test: Antagonist activity at human H3 receptor expressed in CHOK1 cells incubated for 10 mins by HTRF assay; type: cell-based
T2 sequence (Q9Y5N1 whole entry): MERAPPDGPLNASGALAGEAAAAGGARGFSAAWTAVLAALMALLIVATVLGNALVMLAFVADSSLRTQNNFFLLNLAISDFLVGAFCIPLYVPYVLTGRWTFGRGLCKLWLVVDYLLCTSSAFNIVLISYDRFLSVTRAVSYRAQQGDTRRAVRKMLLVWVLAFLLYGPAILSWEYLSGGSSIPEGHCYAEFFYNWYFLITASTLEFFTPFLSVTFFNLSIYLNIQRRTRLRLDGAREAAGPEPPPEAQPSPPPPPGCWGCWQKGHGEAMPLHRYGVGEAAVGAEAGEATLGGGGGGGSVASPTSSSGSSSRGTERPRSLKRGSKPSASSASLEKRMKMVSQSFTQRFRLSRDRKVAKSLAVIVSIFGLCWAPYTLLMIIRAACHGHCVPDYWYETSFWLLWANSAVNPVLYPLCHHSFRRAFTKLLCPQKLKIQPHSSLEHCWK

Histamine H3 receptor [10] = molecular target: T2, Histamine H3 receptor; test: Agonist activity at human H3 receptor expressed in CHOK1 cells incubated for 10 mins by HTRF assay; type: cell-based
Histamine H3 receptor [11] = molecular target: T2, Histamine H3 receptor; test: Displacement of [3H]Nalpha-methylhistamine from recombinant human histamine H3 receptor after 60 mins by scintillation counting method
PC-3 = test: Antiproliferative activity against human PC3 cells assessed as reduction in cell viability by Celltiter-Glo assay; type: functional, cell-based
How it was run: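 PC3 cells from ATCC, authenticated by STR analysis. Viability was read by CellTiter-Glo, and cell EC50 is the geometric mean of at least two duplicate runs.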

[12] = molecular target: T3, Nicotinamide phosphoribosyltransferase (Homo sapiens, UniProt P43490); test: Displacement of fluorescent labelled OG488 from human full length FLAG-tagged NAMPT (1 to 491 residues) expressed in HEK293-6E cells in presence of PRPP by TR-FRET assay; type: cell-based
T3 sequence (P43490 whole entry, the tested form may be a part): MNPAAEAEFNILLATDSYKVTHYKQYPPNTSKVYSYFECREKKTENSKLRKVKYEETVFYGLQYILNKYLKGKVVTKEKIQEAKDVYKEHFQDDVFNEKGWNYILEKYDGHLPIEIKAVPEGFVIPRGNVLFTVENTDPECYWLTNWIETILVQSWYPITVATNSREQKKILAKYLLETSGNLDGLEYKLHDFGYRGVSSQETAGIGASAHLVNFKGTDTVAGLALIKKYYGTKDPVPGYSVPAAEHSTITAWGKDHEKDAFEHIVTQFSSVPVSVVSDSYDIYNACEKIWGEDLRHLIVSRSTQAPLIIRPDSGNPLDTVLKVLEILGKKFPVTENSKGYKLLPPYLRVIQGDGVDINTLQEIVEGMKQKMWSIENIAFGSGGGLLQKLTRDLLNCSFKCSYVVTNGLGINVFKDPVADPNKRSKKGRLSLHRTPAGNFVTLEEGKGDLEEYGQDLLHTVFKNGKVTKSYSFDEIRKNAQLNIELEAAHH

[13] = molecular target: T3, Nicotinamide phosphoribosyltransferase; test: Displacement of fluorescent labelled OG488 from human full length FLAG-tagged NAMPT (1 to 491 residues) expressed in HEK293-6E cells in absence of PRPP by TR-FRET assay; type: cell-based

Bromodomain-containing protein 3, sequence (Q15059 whole entry): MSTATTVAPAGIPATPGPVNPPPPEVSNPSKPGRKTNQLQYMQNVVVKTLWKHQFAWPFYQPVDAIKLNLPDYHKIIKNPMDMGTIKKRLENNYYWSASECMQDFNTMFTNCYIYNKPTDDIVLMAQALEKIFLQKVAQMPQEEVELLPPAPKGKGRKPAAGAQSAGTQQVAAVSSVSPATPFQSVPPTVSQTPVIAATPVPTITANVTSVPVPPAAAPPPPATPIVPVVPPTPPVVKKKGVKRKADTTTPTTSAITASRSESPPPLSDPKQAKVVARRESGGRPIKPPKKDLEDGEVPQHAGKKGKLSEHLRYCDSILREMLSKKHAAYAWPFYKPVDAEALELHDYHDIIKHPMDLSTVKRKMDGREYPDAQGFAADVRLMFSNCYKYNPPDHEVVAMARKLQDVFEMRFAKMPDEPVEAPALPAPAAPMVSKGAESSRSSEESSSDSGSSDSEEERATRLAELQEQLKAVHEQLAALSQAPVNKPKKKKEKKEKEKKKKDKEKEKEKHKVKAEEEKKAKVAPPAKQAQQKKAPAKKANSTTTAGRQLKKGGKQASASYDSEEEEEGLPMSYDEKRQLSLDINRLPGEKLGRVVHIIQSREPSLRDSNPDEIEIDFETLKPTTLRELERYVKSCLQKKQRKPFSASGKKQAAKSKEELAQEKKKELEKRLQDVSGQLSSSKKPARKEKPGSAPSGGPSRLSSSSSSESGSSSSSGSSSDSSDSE

SMILES | IC50 [1] | IC50 [2] | IC50 [3] | fold change (FC) [4] | EC50 [5] | fold change (FC) [6] | Ratio [7] | Papp at 7 h [8] | IC50 (Histamine H3 receptor [9]) | EC50 (Histamine H3 receptor [10]) | Ki (Histamine H3 receptor [11]) | IC50 (PC-3) | Ki [12] | Ki [13]
Cc1sc2c(c1C)C(c1ccc(Cl)cc1)=N[C@@H](CC(=O)NCCOCCOCCNC(=O)C1C(C(=O)O)C(C(=O)O)C1C(=O)O)c1nnc(C)n1-2 (some centres undefined) | 456 nM | > 10000 nM | 997 nM | > 50 | > 10000 nM | > 50 | 0.0359 | – | – | – | – | – | – | –
Cc1sc2c(c1C)C(c1ccc(Cl)cc1)=N[C@@H](CC(=O)NCCOCCOCCN)c1nnc(C)n1-2 | 7 nM | 2480 nM | 16 nM | 17.2 | 8490 nM | > 50 | 0.0695 | 0.0146 ×10⁻⁶ cm/s | – | – | – | – | – | –
Cc1nn(CCOCCOCCNC(=O)CS(=O)(=O)O)cc1-c1ccc2cc(CCN3CCC[C@H]3C)ccc2n1 | – | – | – | – | – | – | – | – | 45 nM | > 3000 nM | 5.6 nM | – | – | –
NCc1cccc(C(=O)N2CCC(CCCCNC(=O)/C=C/c3cccnc3)CC2)c1 | – | – | – | – | – | – | – | 0.092 ×10⁻⁶ cm/s | – | – | – | 30.2 nM | 1.1 nM | 55 nM
Cc1sc2c(c1C)C(c1ccc(Cl)cc1)=N[C@@H](CC(=O)NCCOCCOCCNC(=O)CCCCCC1(C)C(/C=C/C=C/C=C3/N(CCCS(=O)(=O)O)c4ccc(S(=O)(=O)O)cc4C3(C)C)=[N+](CCCS(=O)(=O)[O-])c3ccc(S(=O)(=O)O)cc31)c1nnc(C)n1-2 (some centres undefined) | > 20500 nM | 9110 nM | > 45000 nM | > 50 | > 10000 nM | > 50 | 0.0064 | – | – | – | – | – | – | –
Cc1nn(CCOCCOCCNC(=O)C2C(C(=O)O)C(C(=O)O)C2C(=O)O)cc1-c1ccc2cc(CCN3CCC[C@H]3C)ccc2n1 (some centres undefined) | – | – | – | – | – | – | – | 0.0131 ×10⁻⁶ cm/s | 150 nM | > 3000 nM | 25.4 nM | – | – | –
Cc1sc2c(c1C)C(c1ccc(Cl)cc1)=N[C@@H](CC(=O)NCCOCCOCCNC(=O)CS(=O)(=O)O)c1nnc(C)n1-2 | 78 nM | > 10000 nM | 78 nM | > 50 | > 10000 nM | > 50 | 0.0219 | – | – | – | – | – | – | –
Cc1nn(CCOCCOCCN)cc1-c1ccc2cc(CCN3CCC[C@H]3C)ccc2n1 | – | – | – | – | – | – | – | 0.0246 ×10⁻⁶ cm/s | 1 nM | > 3000 nM | 0.7 nM | – | – | –
NCCOCCOCC(=O)NCc1cccc(C(=O)N2CCC(CCCCNC(=O)/C=C/c3cccnc3)CC2)c1 | – | – | – | – | – | – | – | 0.016 ×10⁻⁶ cm/s | – | – | – | 296 nM | 1.9 nM | 60 nM
Cc1nn(CCOCCOCCNC(=O)CCCCCC2(C)C(/C=C/C=C/C=C3/N(CCCS(=O)(=O)O)c4ccc(S(=O)(=O)O)cc4C3(C)C)=[N+](CCCS(=O)(=O)[O-])c3ccc(S(=O)(=O)O)cc32)cc1-c1ccc2cc(CCN3CCC[C@H]3C)ccc2n1 (some centres undefined) | – | – | – | – | – | – | – | 0.284 ×10⁻⁶ cm/s | 13 nM | 88 nM | 1.9 nM | – | – | –
Cc1nn(CCOCCOCCNC(=O)OC(C)(C)C)cc1-c1ccc2cc(CCN3CCC[C@H]3C)ccc2n1 | – | – | – | – | – | – | – | 0.873 ×10⁻⁶ cm/s | 41 nM | > 3000 nM | 1.5 nM | – | – | –
Cc1sc2c(c1C)C(c1ccc(Cl)cc1)=N[C@@H](CC(=O)NCCOCCOCCNC(=O)OC(C)(C)C)c1nnc(C)n1-2 | 42 nM | 526 nM | 35 nM | 3.65 | 718 nM | 11.2 | 0.168 | 6.22 ×10⁻⁶ cm/s | – | – | – | – | – | –
